The list is not random: actives were taken first. Their share in the collection is about 3.1%.
KCNK3 inh = human KCNK3 channel inhibition, primary screen. O14649. CHO-KCNK3 thallium flux, FluxOR fluorescence; stronger effect = lower value. B-score at 10 µM. 0.84% of 340,000 active. AID 602410;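 active means B-score under library mean minus 4 SD, starting fluorescence ratio at most library mean plus 5 SD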;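 further: more negative B-score means stronger inhibition of thallium flux through KCNK3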
KCNQ1 act = potentiates or activates the human KCNQ1 potassium channel. AID 2648. B-score at 10 µM. P51787. CHO-K1 KCNQ1, thallium flux FluxOR fluorescence; stronger effect = higher value. 0.35% of 310,000 active;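 active means fluorescence ratio B-score, a plate-corrected score, at least three library SD, with initial intensity B-score within 5 SD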
Target sequence (P51787 whole entry, looked up): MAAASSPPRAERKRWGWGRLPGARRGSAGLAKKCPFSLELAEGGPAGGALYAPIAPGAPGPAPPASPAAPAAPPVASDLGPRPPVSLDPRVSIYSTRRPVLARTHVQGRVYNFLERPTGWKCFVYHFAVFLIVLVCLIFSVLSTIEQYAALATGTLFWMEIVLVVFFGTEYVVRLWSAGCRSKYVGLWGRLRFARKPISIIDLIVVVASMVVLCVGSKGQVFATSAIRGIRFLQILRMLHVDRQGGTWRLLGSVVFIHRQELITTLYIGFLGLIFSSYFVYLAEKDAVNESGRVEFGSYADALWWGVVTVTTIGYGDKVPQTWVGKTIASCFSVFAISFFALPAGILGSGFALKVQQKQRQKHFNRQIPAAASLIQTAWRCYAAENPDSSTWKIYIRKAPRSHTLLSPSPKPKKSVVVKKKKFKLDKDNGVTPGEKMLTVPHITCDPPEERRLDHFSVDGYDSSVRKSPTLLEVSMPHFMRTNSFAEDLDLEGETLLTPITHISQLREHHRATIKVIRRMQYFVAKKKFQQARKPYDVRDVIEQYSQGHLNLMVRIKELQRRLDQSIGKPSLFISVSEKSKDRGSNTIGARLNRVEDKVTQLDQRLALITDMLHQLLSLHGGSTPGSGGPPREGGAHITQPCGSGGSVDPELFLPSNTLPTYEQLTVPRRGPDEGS
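Assay system: CHO-K1 cells stably expressing KCNQ1; Medium: assay buffer with matched DMSO; Also added: K+/Tl+ depolarizing stimulus; Dosing: single dose; Timing: dye 90 min, compound 20 min, room temperature; Measured by: kinetic FluxOR thallium fluorescence, 10-s 1-Hz baseline, 110-s post-stimulus read; Read-out: peak-minus-minimum fluorescence over initial fluorescence, negative-control normalized, B-scored.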
KCNQ1 inh = human KCNQ1 channel inhibition. CHO-K1 KCNQ1, FluxOR thallium flux fluorescence; stronger effect = higher value. B-score at 10 µM. 1.3% of 310,000 active;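 active means compounds whose thallium flux B-score, printed positive for inhibition, exceeds three library SD while starting fluorescence stays within three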;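 further: channel opened by potassium depolarization with thallium stimulus after 20 min compound exposure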
hERG protect = hERG (human) protection from proarrhythmic block. Q12809. activation (rescue from dofetilide block), less the hit threshold, % at 10 µM. CHO-hERG, FluxOR thallium flux, dofetilide IC70 present. AID 1511. 0.51% of 310,000 active;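 active means activation above the mean of controls blocked by dofetilide plus 5 SD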;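 further: thallium influx through hERG after potassium depolarization seen as dye fluorescence rise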
KCNK9 inh = human KCNK9 channel inhibition | Q9NPC2 | HEK293 KCNK9, FluxOR thallium flux fluorescence; stronger effect = lower value | B-score at 10 µM | 1.2% of 310,000 active;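 active means ratio B-score over 3 SD below the library mean, with starting fluorescence within 5 SD of its mean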;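 further: negative B-score means less thallium flux so channel inhibition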
KCNK3 confirm = confirmation of human KCNK3 two-pore domain potassium channel inhibitors | shares compounds with KCNK3 inh | CHO-KCNK3 thallium flux, FluxOR fluorescence; 0% buffer, 100% carvedilol maximal block | ratio percent of control, % at 10 µM | 99% of 2,400 active;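 active means ratio percent of control, averaged over triplicates, above buffer control mean plus 5 SD, cut at about 64% in these data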;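 further: ratio is the fluorescence rise from min to max over baseline after thallium stimulus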
KCNK3 noninduced = KCNK3 inhibitor counter-screen hit in non-induced cells; shares compounds with KCNK3 inh; non-induced KCNK3 parental cells, FluxOR thallium flux; stronger effect = lower value; 40% of 2,400 active; thallium flux ratio (lower = more inhibition) at 10 µM; AID 651747;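 active means thallium flux ratio, averaged over three wells, more than 5 SD below the buffer control mean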;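 further: host cells are CHO cells without KCNK3 induction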
Of the large screens only hits and unclear results are named; the others gave an inactive call (follow-up assays come after a bar, where shown).

COCCc1ncc(CN2CCCC(C(=O)Nc3cccc(-c4cccc(C)c4)c3)C2)cn1 (centres undefined)	KCNK3 inh -9 | KCNK3 confirm 91 | KCNK3 noninduced inactive
O=C(Nc1ccc(Nc2ccccc2)cc1)c1ccc(Cl)c([N+](=O)[O-])c1	KCNK3 inh -11 | KCNK3 confirm 125 | KCNK3 noninduced 0.15
CC1(C)CC(=NOC(=O)c2ccccc2)CC(C)(C)N1O	none
O=C1/C(=C/C=C/c2ccccc2)Oc2c1ccc(O)c2CN1CCN(CCO)CC1	none
Cc1n[nH]c(C)c1S(=O)(=O)N(C)Cc1ccco1	none (no result: KCNQ1 act, KCNQ1 inh, hERG protect, KCNK9 inh)
CCCc1nn(-c2cc(Cl)ccc2OC)c2c1C(=O)CC(C)(C)C2	KCNK3 inh -11 | KCNK3 confirm 87 | KCNK3 noninduced inactive
CCOC(=O)c1c(C)n(C)c2cc([N+](=O)[O-])c(O)c([N+](=O)[O-])c12	none
CCOc1ccc(C(=O)n2cc(C(=O)OC)c3ccccc32)cc1	KCNK3 inh -10 | KCNK3 confirm 116 | KCNK3 noninduced 0.15
O=C(O)c1cccc(NC(=O)C23CC4CC(C2)CC(n2cnc(Cl)n2)(C4)C3)c1	none
CCCCn1c(N)c(N(CC(C)C)C(=O)CCCSc2nncs2)c(=O)[nH]c1=O	none
CC(=O)OC(COc1cccc(C)c1)Cn1cnc2ccccc21 (centres undefined)	KCNK3 inh -9.4 | KCNK3 confirm 126 | KCNK3 noninduced 0.16
CCCOc1ccc(C2NC(=S)NC(C)=C2C(=O)c2ccccc2)cc1OC (centres undefined)	KCNK3 inh -9.8 | KCNK3 confirm 97 | KCNK3 noninduced inactive
O=C1c2ccccc2C(Nc2ccc(F)c(Cl)c2)N1Cc1ccco1 (centres undefined)	KCNK3 inh -8.7 | KCNK3 confirm 98 | KCNK3 noninduced inactive
COc1ccc(CCN(Cc2cc3cc(C)cc(C)c3nc2Cl)C(=O)C2CC2)cc1	KCNK3 inh -11 | KCNK3 confirm 98 | KCNK3 noninduced inactive
Cc1ccccc1Nc1nnc(SCC(=O)c2c(N)n(C3CC3)c(=O)[nH]c2=O)s1	none (no result: KCNQ1 act, KCNQ1 inh, hERG protect, KCNK9 inh)
CN(CC(=O)Nc1cccc(F)c1)CC(=O)Nc1ccccc1Oc1ccccc1	KCNK3 inh -9 | KCNK3 confirm 105 | KCNK3 noninduced inactive
Cc1ccc(NC(=O)Cc2cc(C(=O)O)c3ccccc3n2)c(C)c1	none
Cc1ccccc1-c1cc(-c2ccccc2O)on1	KCNK3 inh -9.2 | KCNK3 confirm 118 | KCNK3 noninduced inactive
Fc1cnc(Cl)nc1NC1CCCCC1	none
O=C(Cn1nc(-c2ccccc2)nc1-c1ccccc1)OC1CCCCC1	KCNK3 inh -10 | KCNK3 confirm 104 | KCNK3 noninduced inactive
CC(=O)Nc1c2c(nn1-c1ccccc1C)CS(=O)(=O)C2	none
Cc1nnsc1C(=O)NNC(=O)c1ccc(C(F)(F)F)cc1	none
CN1c2ccccc2-c2nc3ccccc3n2C1c1ccccn1 (centres undefined)	KCNK3 inh -9.7 | KCNK3 confirm 95 | KCNK3 noninduced inactive
Cc1nc(N2CCN(c3ccccn3)CC2)c2c(C)c(C(=O)N3CCN(c4cccc(Cl)c4)CC3)sc2n1	KCNK3 inh -9.4 | KCNK3 confirm 97 | KCNK3 noninduced inactive
COc1ccc(Cl)cc1NC(=O)CN(C)C(=O)c1ccc(N2CCCCCC2)c([N+](=O)[O-])c1	KCNK3 inh -12 | KCNK3 confirm 107 | KCNK3 noninduced inactive
Cc1cc(C)cc(OC(C)C(=O)Nc2ccccc2C(=O)NCc2cccnc2)c1 (centres undefined)	KCNK3 inh -9.7 | KCNK3 confirm 84 | KCNK3 noninduced 0.16
Cc1ccc(S(=O)(=O)N2CC(C)N(C(=O)N3CCOCC3)C2C)cc1 (centres undefined)	none
COc1ccc(Br)cc1CNC(=O)c1ccc2c(c1)N(C)CCS2	KCNK3 inh -10 | KCNK3 confirm 106 | KCNK3 noninduced inactive
CC1CN(C(=O)COc2ccc3ccccc3c2)CC(C)O1 (centres undefined)	none (no result: KCNQ1 act, KCNQ1 inh, hERG protect, KCNK9 inh)
CCOc1ccc(NC(=O)C2CCN(S(C)(=O)=O)CC2)cc1	KCNK3 inh -9.3 | KCNK3 confirm 97 | KCNK3 noninduced inactive
O=C(Oc1cccc(C(=S)N2CCOCC2)c1)c1ccccc1	none
COc1cc(C(=S)N2CCOCC2)ccc1OC(=O)c1ccccc1C	KCNK3 inh -8.8 | KCNK3 confirm 90 | KCNK3 noninduced inactive
CCOC(=O)C1=C(COc2ccc(C)cc2)NC(=O)NC1c1cc(C)ccc1C (centres undefined)	none
CC[C@H](C)/C=C(C)/C=C/C1=CC2=CC(=O)[C@]3(C)OC(=O)[C@@H](C(C)=O)[C@@H]3C2=CO1	KCNK3 inh -9, KCNQ1 inh 6 | KCNK3 confirm 122 | KCNK3 noninduced 0.078
COc1ccccc1-c1cc(C(F)(F)F)nc(S(C)(=O)=O)n1	none
CCOC(=O)c1c(NC(=O)COC(=O)C2CC2C)sc(C)c1C (centres undefined)	KCNK3 inh -10, KCNK9 inh -8.1 | KCNK3 confirm 110 | KCNK3 noninduced inactive
Cc1cc(O)c(C(C)C)cc1NC(=O)Nc1cc(Cl)ccc1Cl	KCNK3 inh -12 (no result: KCNQ1 act, KCNQ1 inh, hERG protect, KCNK9 inh) | KCNK3 confirm 114 | KCNK3 noninduced 0.16
COc1ccc(CC(=O)Nc2cccc(-c3csc(C)n3)c2)cc1	none
